The list is not random: actives were taken first. Their share in the collection is about 3.1%.
KCNQ1 block: blocks the human KCNQ1 potassium channel; actives 1.3% (n = 310,000); P51787; CHO-K1 KCNQ1, FluxOR thallium flux fluorescence; hits give high values; B-score at 10 µM;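 active = compounds whose thallium flux B-score, printed positive for inhibition, exceeds three library SD while starting fluorescence stays within three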;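 also: channel opened by potassium depolarization with thallium stimulus after 20 min compound exposure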
KCNK3 block: human KCNK3 channel inhibition, primary screen; CHO-KCNK3 thallium flux, FluxOR fluorescence; hits give low values; B-score at 10 µM; actives 0.84% (n = 340,000); AID 602410;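 active = B-score under library mean minus 4 SD, starting fluorescence ratio at most library mean plus 5 SD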;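 also: more negative B-score means stronger inhibition of thallium flux through KCNK3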
Target sequence (O14649 whole entry, looked up): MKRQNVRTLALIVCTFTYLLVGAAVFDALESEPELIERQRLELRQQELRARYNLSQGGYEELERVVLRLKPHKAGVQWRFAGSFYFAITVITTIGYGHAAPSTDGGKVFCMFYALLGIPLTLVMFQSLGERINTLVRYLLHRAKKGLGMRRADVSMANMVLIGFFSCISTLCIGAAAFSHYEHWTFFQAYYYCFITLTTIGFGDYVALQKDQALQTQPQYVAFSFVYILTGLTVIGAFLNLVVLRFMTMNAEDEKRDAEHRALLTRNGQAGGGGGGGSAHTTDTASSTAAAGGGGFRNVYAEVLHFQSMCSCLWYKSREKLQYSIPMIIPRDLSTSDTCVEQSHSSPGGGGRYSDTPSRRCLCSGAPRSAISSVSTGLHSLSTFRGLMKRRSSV
KCNQ1 act: human KCNQ1 channel potentiation or activation; B-score at 10 µM; actives 0.35% (n = 310,000); CHO-K1 KCNQ1, thallium flux FluxOR fluorescence; hits give high values; P51787;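 active = fluorescence ratio B-score, a plate-corrected score, at least three library SD, with initial intensity B-score within 5 SD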
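assay system = KCNQ1-transfected CHO-K1 cells | medium = assay buffer with matched DMSO | probe or stimulus = depolarizing K+/Tl+ stimulus, K2SO4 and Tl2SO4 each 12.5 mM in 5x stock | dosing = single dose | incubation = dye 90 min, compound 20 min, room temperature | detection = kinetic FluxOR fluorescence, 10 s baseline plus 110 s post-stimulus | evaluation = ratio B score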
KCNK9 block: inhibitors of human KCNK9 two-pore domain potassium channel. Q9NPC2. HEK293 KCNK9, FluxOR thallium flux fluorescence; hits give low values. B-score at 10 µM. actives 1.2% (n = 310,000). AID 488922;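 active = ratio B-score over 3 SD below the library mean, with starting fluorescence within 5 SD of its mean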;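 also: negative B-score means less thallium flux so channel inhibition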
Target sequence (Q9NPC2 whole entry, looked up, the tested form may be a part): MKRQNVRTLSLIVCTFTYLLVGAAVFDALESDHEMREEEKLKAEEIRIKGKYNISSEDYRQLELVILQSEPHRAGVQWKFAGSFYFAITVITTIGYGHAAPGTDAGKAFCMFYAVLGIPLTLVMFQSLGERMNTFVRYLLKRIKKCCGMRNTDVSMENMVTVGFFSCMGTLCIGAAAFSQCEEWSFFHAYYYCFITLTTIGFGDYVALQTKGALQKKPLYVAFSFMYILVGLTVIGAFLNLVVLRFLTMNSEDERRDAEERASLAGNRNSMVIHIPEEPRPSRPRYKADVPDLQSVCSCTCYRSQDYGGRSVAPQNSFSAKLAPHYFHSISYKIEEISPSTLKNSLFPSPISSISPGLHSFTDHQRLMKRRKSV
hERG rescue: compounds protecting human hERG from proarrhythmic drug block; CHO-hERG, FluxOR thallium flux, dofetilide IC70 present; AID 1511; actives 0.51% (n = 310,000); activation (rescue from dofetilide block), less the hit threshold, % at 10 µM; Q12809;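 active = activation above the mean of controls blocked by dofetilide plus 5 SD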;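 also: thallium influx through hERG after potassium depolarization seen as dye fluorescence rise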
KCNK9 inh conf: human KCNK9 inhibitor confirmation; shares compounds with KCNK9 block; HEK293 KCNK9 cells, FluxOR thallium flux fluorescence; inhibition, % at 10 µM; actives 43% (n = 4,900); AID 492992;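 active = thallium signal inhibited by more than 5 SD of the compound-free buffer control wells, on both duplicate plates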
Kir2-1 spec: tests whether KCNK9 modulators also affect mouse Kir2.1. shares compounds with KCNK9 block. Kir2.1 cells, FluxOR thallium flux fluorescence. inhibition, % at 10 µM. actives 4% (n = 4,900);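 active = thallium signal drop more than 5 SD beyond the mean of the no-compound control wells, seen in both duplicate plates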;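 also: signal is fluorescence rise after thallium addition divided by baseline fluorescence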
HEK293 Tl ctr: second counter-screen for KCNK9 modulators: effect in non-induced cells. shares compounds with KCNK9 block. non-induced KCNK9-HEK293, FluxOR thallium flux. inhibition, % at 10 µM. actives 40% (n = 4,900). AID 492997;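 active = thallium signal drop beyond 5 SD of the untreated control mean, on both duplicate plates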
Of the large screens only hits and unclear results are named; the others gave an inactive call (follow-up assays come after a bar, where shown).

C[C@H]1COC(=O)[C@H](CC(=O)OC(C)(C)C)C/C=C\C[C@H](CC(=O)N(CCO)Cc2ccccc2)C(=O)N1	none (no result: KCNQ1 block, KCNQ1 act, KCNK9 block, hERG rescue)
O=C1COc2ccc(C(=O)COC(=O)CNC(=O)c3ccco3)cc2N1	none
O=C(Nc1cccnc1)c1cc(-c2ccccc2)on1	none
COc1cccc(CN2CCN(Cc3cccc(Br)c3)CC2)c1OC	none | KCNK9 inh conf inactive | Kir2-1 spec inactive | HEK293 Tl ctr inactive
Cc1ccc(OCc2cc(C(=O)N3CCCC3)no2)cn1	none
c1ccc(CN2CCN(C(c3ccccc3)c3ccccc3)CC2)cc1	none
COc1cccc(CNC(=O)CN2C(=O)c3ccccc3S2(=O)=O)c1	none
O=C(CSc1ccccc1F)NCC(c1cccs1)N1CCOCC1 (stereo not drawn)	none (no result: KCNQ1 block, KCNQ1 act, KCNK9 block, hERG rescue)
COc1ccc(C)cc1N(C(=O)c1ccccc1F)c1nc2ccccc2s1	KCNK9 block -9.7 | KCNK9 inh conf 46% | Kir2-1 spec inactive | HEK293 Tl ctr 36%
O=C(/C(=C/c1ccc(Cl)cc1)c1nc2ccccc2[nH]1)c1cccs1	KCNQ1 block 6, KCNK9 block -11.5 | KCNK9 inh conf 48.0% | Kir2-1 spec inactive | HEK293 Tl ctr 41.0%
CCOC(=O)c1c(C)c(C(=O)N2CCN(c3cccc(Cl)c3)CC2)c(C)n1C	none | KCNK9 inh conf inactive | Kir2-1 spec inactive | HEK293 Tl ctr inactive
CCOC(=O)C(NC(=O)c1ccccc1)C(C)(C)SCc1ccccc1 (stereo not drawn)	none (no result: KCNQ1 block, KCNQ1 act, KCNK9 block, hERG rescue)
COc1ccc(NC2CCCN(C(=O)c3ccc(OC)o3)C2)cc1 (stereo not drawn)	none | KCNK9 inh conf inactive | Kir2-1 spec inactive | HEK293 Tl ctr inactive
FC(F)(F)c1nnc(-c2ccccc2)nc1Oc1ccc(Cl)cc1Cl	KCNQ1 block 11 | KCNK9 inh conf inactive | Kir2-1 spec inactive | HEK293 Tl ctr inactive
C=CCc1cccc(/C=N/NC(=O)c2ccccc2Br)c1O	none
C=CCC1(O)C(=O)N2C(=C1C(=O)OCC)c1ccc3ccccc3c1CC2(C)C (stereo not drawn)	none
O=C(CSc1ncnc2c1cnn2-c1ccccc1)Nc1ccc2c(c1)OCO2	none
Cn1nc(-c2ccccc2F)c2cc(C(=O)Nc3ccc4c(c3)OCCO4)sc21	KCNK9 block -12 | KCNK9 inh conf 49% | Kir2-1 spec inactive | HEK293 Tl ctr inactive
CCCn1c(C2CCCN2c2nc(C)cs2)nc2cc(Cl)c(Cl)cc21 (stereo not drawn)	KCNK9 block -9.5 | KCNK9 inh conf inactive | Kir2-1 spec inactive | HEK293 Tl ctr 34%
COc1ccccc1C/C(N)=N/OC(=O)COc1cccc(C)c1	none | KCNK9 inh conf inactive | Kir2-1 spec inactive | HEK293 Tl ctr inactive
Cc1ccccc1NC(=S)N(CCc1c(C)[nH]c2ccc(F)cc12)Cc1cccnc1	none
Cc1cccc(C(=O)OCC(=O)NCc2ccco2)c1	none (no result: KCNQ1 block, KCNQ1 act, KCNK9 block, hERG rescue)
Cc1cc(C)nc(N/C(=N\S(=O)(=O)Cc2ccccc2)Nc2ccc(F)c(Cl)c2)n1	KCNK9 block -13 | KCNK9 inh conf inactive | Kir2-1 spec inactive | HEK293 Tl ctr inactive
COc1cc(/C=N/NC(=O)C(=O)/C=C2\NC3(CCCC3)Cc3ccccc32)ccc1O	KCNK9 block -11 | KCNK9 inh conf 44% | Kir2-1 spec inactive | HEK293 Tl ctr 28%
COc1ccc(N=C2SC(CC(=O)Nc3ccccc3OC)C(=O)N2Cc2ccco2)cc1 (stereo not drawn)	none | KCNK9 inh conf inactive | Kir2-1 spec inactive | HEK293 Tl ctr inactive
O=C1CN(C(=O)/C=C/c2ccc(Br)cc2)CCN1	none
Cc1cc(OCCn2nc(C(=O)O)c3ccccc3c2=O)ccc1C(C)C	none | KCNK9 inh conf inactive | Kir2-1 spec inactive | HEK293 Tl ctr inactive
CCOC(=O)c1c(C)c(C(=O)N2CCc3ccccc3C2)c(C)n1CC	none | KCNK9 inh conf inactive | Kir2-1 spec inactive | HEK293 Tl ctr inactive
Cc1cccc(NC(=S)N/N=C2/CCCCc3ccccc32)c1	hERG rescue 5.8 | KCNK9 inh conf inactive | Kir2-1 spec inactive | HEK293 Tl ctr inactive
Cc1onc(-c2c(F)cccc2Cl)c1C(=O)OCC(=O)NC(c1ccccc1)c1ccccc1	KCNK9 block -8.3 | KCNK9 inh conf 25% | Kir2-1 spec inactive | HEK293 Tl ctr 29%
CCc1nonc1NC(=O)COc1cc(C)c(Cl)c(C)c1	none
Cc1ccc(C(=O)Nc2ccccc2C(=O)NCc2ccco2)cc1S(=O)(=O)N1CCCCC1	none | KCNK9 inh conf inactive | Kir2-1 spec inactive | HEK293 Tl ctr inactive
COc1ccccc1OCC(=O)NCCSCc1ccc(Cl)cc1	none | KCNK9 inh conf inactive | Kir2-1 spec inactive | HEK293 Tl ctr inactive
COc1ccc(CNc2nc(NCc3ccc(OC)cc3)n(C(C)=O)n2)cc1	none
CC(NC(=O)c1ccc(CS(=O)(=O)c2cccc(C(F)(F)F)c2)o1)c1ccc2c(c1)OCCO2 (stereo not drawn)	none | KCNK9 inh conf inactive | Kir2-1 spec inactive | HEK293 Tl ctr inactive
CCCC/C=C1/CCC(CN(C)C)C1=O (stereo not drawn)	none (no result: KCNQ1 block, KCNQ1 act, KCNK9 block, hERG rescue)
CCOC(=O)N1C=CC(C)=C[C@@H]2[C@@H](N3C(=O)c4ccccc4C3=O)C(=O)N21	none
Cc1cc(Oc2ccc3ccccc3c2)nc(SCC(=O)c2ccccc2)n1	KCNK9 block -13 | KCNK9 inh conf 76% | Kir2-1 spec inactive | HEK293 Tl ctr 38%
O=[N+]([O-])c1cccc(/C=N\N=C2c3ccccc3-c3ccccc32)c1O	none
COc1ccccc1NC(=O)CSCc1cc(=O)n2c(C)csc2n1	none
CC(C)N1CCN(Cc2ccc(C#CCCO)cc2)CC1CCO (stereo not drawn)	none
Cc1cc(C(=O)N2CCCC(C(=O)c3ccc4ccccc4c3)C2)n(C)n1 (stereo not drawn)	none | KCNK9 inh conf inactive | Kir2-1 spec inactive | HEK293 Tl ctr inactive
Cc1nnc(SCc2ccc(Cl)cc2)nc1/C=C/N(C)C	none | KCNK9 inh conf inactive | Kir2-1 spec inactive | HEK293 Tl ctr inactive
COc1cccc(CN(C)Cc2nc(Cc3ccccc3Cl)no2)c1	none | KCNK9 inh conf inactive | Kir2-1 spec inactive | HEK293 Tl ctr inactive
COc1cc(C=O)ccc1OCCOc1ccccc1[N+](=O)[O-]	none
Cc1cc(C(=O)CSc2nnnn2-c2ccc(O)cc2)c(C)n1Cc1ccc2c(c1)OCO2	KCNK9 block -9.75 | KCNK9 inh conf 28.5% | Kir2-1 spec inactive | HEK293 Tl ctr inactive
COc1ccc(NC2CCCN(C(=O)c3ccc4[nH]c(C)c(C)c4c3)C2)cc1 (stereo not drawn)	KCNK9 block -11.8 | KCNK9 inh conf inactive | Kir2-1 spec inactive | HEK293 Tl ctr inactive
O=C(O)c1ccc(CSc2nc(-c3ccccc3)cc(C(F)(F)F)n2)cc1	none | KCNK9 inh conf inactive | Kir2-1 spec inactive | HEK293 Tl ctr inactive
CC1Cc2nc(SCC(=O)NCC3CCCO3)n(C)c(=O)c2S1 (stereo not drawn)	none
CC(=O)N1CCc2cc(S(=O)(=O)CCC(=O)Nc3cc(C)cc(C)c3)ccc21	none

Assay outcomes (PubChem BioAssay)
